Measurements taken from ChEMBL document CHEMBL1147099, “In vitro and in vivo antibacterial activities of heteroaryl isothiazolones against resistant gram-positive pathogens” (Antimicrob Agents Chemother, 2007).
≈ marks a conversion by molar mass, not a printed value.

Tests used:
Format in all cases: functional
Staphylococcus aureus [1] = assay: Antibacterial activity against ethidium bromide-resistant Staphylococcus aureus BSA678 after 24 hrs by broth microdilution method; conditions: BSA678, 24 h
How it was run: (§1)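 Broth microdilution per CLSI in cation-adjusted Mueller-Hinton II broth, final inoculum approximately 5 × 10^5 CFU/ml. Plates were incubated aerobically at 35 to 37°C for 24 h. MIC was the lowest concentration giving no visible growth. Reserpine, where used, was at a final concentration of 20 μg/ml.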

Staphylococcus aureus [2] = assay: Antibacterial activity against ethidium bromide-resistant Staphylococcus aureus BSA643 after 24 hrs by broth microdilution method; conditions: BSA643, 24 h; how it was run: as §1
Staphylococcus aureus [3] = assay: Antibacterial activity against […] Staphylococcus aureus ATCC 29213 after 24 hrs by broth microdilution method; conditions: ATCC 29213, 24 h; how it was run: as §1
Staphylococcus aureus [4] = assay: Antibacterial activity against ethidium bromide-resistant Staphylococcus aureus Mu50 after 24 hrs by broth microdilution method; conditions: Mu50, 24 h; how it was run: as §1
Staphylococcus aureus [5] = assay: Antibacterial activity against […] Staphylococcus aureus ATCC 29213 in presence of 20 ug/ml reserpine after 24 hrs by broth microdilution method; conditions: ATCC 29213, 24 h; how it was run: as §1
Staphylococcus aureus [6] = assay: Antibacterial activity against ethidium bromide-resistant Staphylococcus aureus Mu50 in presence of 20 ug/ml reserpine after 24 hrs by broth microdilution method; conditions: Mu50, 24 h; how it was run: as §1
Bacteroides fragilis = assay: Antibacterial activity against Bacteroides fragilis by agar dilution method
How it was run: (§2)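 Anaerobes by CLSI agar dilution on brucella agar with hemin, vitamin K and 5% laked sheep blood; inoculum from 24-h enriched blood agar colonies resuspended in brucella broth to 0.5 McFarland. Plates incubated anaerobically at 35–37°C for 48 h.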

Klebsiella pneumoniae = assay: Antibacterial activity against Klebsiella pneumoniae
How it was run: (§3)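 Aerobic isolates run by CLSI broth microdilution in cation-adjusted Mueller-Hinton II broth (streptococci plus 2–5% lysed horse blood), about 5 × 10^5 CFU/ml final; 24 h at 35–37°C aerobically; MIC read as lowest concentration without visible growth.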

Escherichia coli = assay: Antibacterial activity against Escherichia coli after 24 hrs by broth microdilution method
How it was run: (§4)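 CLSI broth microdilution in cation-adjusted Mueller-Hinton II broth, final inoculum about 5 × 10^5 CFU/ml for most strains; streptococci supplemented with 2–5% lysed horse blood, H. influenzae in Haemophilus test medium. Aerobic incubation at 35–37°C for 24 h; MIC = lowest concentration with no visible growth.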

Cutibacterium acnes = assay: Antibacterial activity against Propionibacterium acnes; how it was run: as §2
Peptostreptococcus sp. = assay: Antibacterial activity against Peptostreptococcus sp. by agar dilution method; how it was run: as §2
Acinetobacter baumannii = assay: Antibacterial activity against Acinetobacter baumannii after 24 hrs by broth microdilution method; how it was run: as §4
Clostridioides difficile = assay: Antibacterial activity against Clostridium difficile by agar dilution method; how it was run: as §2
Enterobacter sp. = assay: Antibacterial activity against Enterobacter sp.; how it was run: as §3
Legionella pneumophila = assay: Antibacterial activity against Legionella pneumophila after 24 hrs by broth microdilution method
Streptococcus viridans = assay: Antibacterial activity against Streptococcus viridans after 24 hrs by broth microdilution method; how it was run: as §4
Streptococcus pyogenes = assay: Antibacterial activity against Streptococcus pyogenes; how it was run: as §3
Staphylococcus aureus [7] = assay: Antibacterial activity against methicillin-susceptible Staphylococcus aureus after 24 hrs by broth microdilution method; how it was run: as §1
[8] = test system: Mycoplasmoides pneumoniae; assay: Antibacterial activity against Mycoplasma pneumoniae after 24 hrs by broth microdilution method
Neisseria meningitidis = assay: Antibacterial activity against Neisseria meningitidis after 24 hrs by broth microdilution method; how it was run: as §4
Staphylococcus aureus [9] = assay: Antibacterial activity against methicillin-resistant Staphylococcus aureus after 24 hrs by broth microdilution method; how it was run: as §1
Haemophilus influenzae = assay: Antibacterial activity against Haemophilus influenzae after 24 hrs by broth microdilution method; how it was run: as §4
Moraxella catarrhalis = assay: Antibacterial activity against Moraxella catarrhalis after 24 hrs by broth microdilution method; how it was run: as §4
Pseudomonas aeruginosa = assay: Antibacterial activity against Pseudomonas aeruginosa after 24 hrs by broth microdilution method; how it was run: as §4
Streptococcus pneumoniae = assay: Antibacterial activity against Streptococcus pneumoniae by agar dilution method
Enterococcus faecalis = assay: Antibacterial activity against Enterococcus faecalis; how it was run: as §3
Enterococcus faecium = assay: Antibacterial activity against Enterococcus faecium; how it was run: as §3
Neisseria gonorrhoeae = assay: Antibacterial activity against Neisseria gonorrhoeae after 24 hrs by broth microdilution method; how it was run: as §4

## CO/N=C1\CN(c2nc3c(cc2F)c(=O)c(C(=O)O)cn3C2CC2)CC1CN (stereo not given) [GEMIFLOXACIN]
Staphylococcus aureus [1]
  MIC: 64 µg/mL (≈ 164 µM)
Staphylococcus aureus [2]
  MIC: 32 µg/mL (≈ 82.2 µM)
Staphylococcus aureus [3]
  MIC: 0.03 µg/mL (≈ 0.077 µM)
Staphylococcus aureus [4]
  MIC: 4 µg/mL (≈ 10.3 µM)

## CC[n+]1c(-c2ccccc2)c2cc(N)ccc2c2ccc(N)cc21.[Br-] [HOMIDIUM BROMIDE]
Staphylococcus aureus [1]
  MIC: 4 µg/mL
Staphylococcus aureus [2]
  MIC: 16 µg/mL
Staphylococcus aureus [3]
  MIC: 4 µg/mL
Staphylococcus aureus [5]
  MIC: 0.03 µg/mL
Staphylococcus aureus [4]
  MIC: 64 µg/mL
Staphylococcus aureus [6]
  MIC: 64 µg/mL

## C[C@@H](O)[C@H]1C(=O)N2C(C(=O)O)=C(SCCNC=N)C[C@H]12 [IMIPENEM ANHYDROUS]
Bacteroides fragilis
  MIC50: 0.25 µg/mL (≈ 0.835 µM)
  MIC90: 0.25 µg/mL (≈ 0.835 µM)
Klebsiella pneumoniae
  MIC50: 0.5 µg/mL (≈ 1.67 µM)
  MIC90: 1 µg/mL (≈ 3.34 µM)
Escherichia coli
  MIC50: 0.5 µg/mL (≈ 1.67 µM)
  MIC90: 0.5 µg/mL (≈ 1.67 µM)
Cutibacterium acnes
  MIC50: 0.06 µg/mL (≈ 0.2 µM)
  MIC90: 0.06 µg/mL (≈ 0.2 µM)
Peptostreptococcus sp.
  MIC50: 0.06 µg/mL (≈ 0.2 µM)
  MIC90: 0.25 µg/mL (≈ 0.835 µM)
Acinetobacter baumannii
  MIC50: 1 µg/mL (≈ 3.34 µM)
  MIC90: > 16 µg/mL
Clostridioides difficile
  MIC50: 4 µg/mL (≈ 13.4 µM)
  MIC90: 4 µg/mL (≈ 13.4 µM)
Enterobacter sp.
  MIC50: 1 µg/mL (≈ 3.34 µM)
  MIC90: 2 µg/mL (≈ 6.68 µM)

## C[C@H]1COc2c(N3CCN(C)CC3)c(F)cc3c(=O)c(C(=O)O)cn1c23.C[C@H]1COc2c(N3CCN(C)CC3)c(F)cc3c(=O)c(C(=O)O)cn1c23.O [LEVOFLOXACIN]
Klebsiella pneumoniae
  MIC50: > 0.25 µg/mL
  MIC90: > 2 µg/mL
Legionella pneumophila
  MIC: 0.015 µg/mL
Escherichia coli
  MIC50: 0.03 µg/mL
Streptococcus viridans
  MIC50: 1 µg/mL
  MIC90: 1 µg/mL
Streptococcus pyogenes
  MIC50: 0.5 µg/mL
  MIC90: 1 µg/mL
Acinetobacter baumannii
  MIC50: 0.25 µg/mL
  MIC90: > 8 µg/mL
Staphylococcus aureus [7]
  MIC50: 0.25 µg/mL
  MIC90: > 16 µg/mL
[8]
  MIC: 0.5 µg/mL
Neisseria meningitidis
  MIC50: ≤ 0.12 µg/mL
  MIC90: ≤ 0.12 µg/mL
Staphylococcus aureus [9]
  MIC50: 16 µg/mL
Enterobacter sp.
  MIC50: 0.03 µg/mL
  MIC90: 0.5 µg/mL
Haemophilus influenzae
  MIC50: 0.015 µg/mL
  MIC90: 0.03 µg/mL
Moraxella catarrhalis
  MIC50: 0.03 µg/mL
  MIC90: 0.06 µg/mL
Pseudomonas aeruginosa
  MIC50: 0.5 µg/mL
  MIC90: > 8 µg/mL
Streptococcus pneumoniae
  MIC50: 1 µg/mL
  MIC90: 1 µg/mL
Enterococcus faecalis
  MIC50: 16 µg/mL
  MIC90: > 16 µg/mL
Enterococcus faecium
  MIC50: > 16 µg/mL
  MIC90: > 16 µg/mL

## C[C@@H](O)[C@H]1C(=O)N2C(C(=O)O)=C(S[C@@H]3CN[C@H](C(=O)N(C)C)C3)[C@H](C)[C@H]12 [MEROPENEM]
Neisseria meningitidis
  MIC50: 0.008 µg/mL (≈ 0.0209 µM)
  MIC90: 0.015 µg/mL (≈ 0.0391 µM)

## Cc1ncc([N+](=O)[O-])n1CCO [METRONIDAZOLE]
Cutibacterium acnes
  MIC50: > 64 µg/mL
  MIC90: > 64 µg/mL
Clostridioides difficile
  MIC50: 0.5 µg/mL (≈ 2.92 µM)
  MIC90: 0.5 µg/mL (≈ 2.92 µM)

## CN(C)c1ccc(O)c2c1C[C@H]1C[C@H]3[C@H](N(C)C)C(O)=C(C(N)=O)C(=O)[C@@]3(O)C(O)=C1C2=O [MINOCYCLINE]
Neisseria meningitidis
  MIC50: 0.12 µg/mL (≈ 0.262 µM)
  MIC90: 0.12 µg/mL (≈ 0.262 µM)

## Cc1onc(-c2ccccc2)c1C(=O)N[C@@H]1C(=O)N2[C@@H]1SC(C)(C)[C@@H]2C(=O)O [OXACILLIN]
Staphylococcus aureus [7]
  MIC50: 0.5 µg/mL (≈ 1.25 µM)
  MIC90: 0.5 µg/mL (≈ 1.25 µM)
Staphylococcus aureus [9]
  MIC50: > 16 µg/mL
  MIC90: > 16 µg/mL

## CN(C)[C@@H]1C(O)=C(C(N)=O)C(=O)[C@@]2(O)C(O)=C3C(=O)c4c(O)cccc4[C@@](C)(O)[C@H]3C[C@@H]12 [TETRACYCLINE]
Neisseria gonorrhoeae
  MIC50: 0.25 µg/mL (≈ 0.563 µM)
  MIC90: 1 µg/mL (≈ 2.25 µM)
